Measurements as given in ChEMBL document CHEMBL1141646, “Microwave-assisted synthesis and antimicrobial activities of flavonoid derivatives” (Bioorg Med Chem Lett, 2008).
Values after ≈ are worked out from the molar mass of the structure shown. Active and inactive are the calls of the source. No cut-off for these calls is given here.

What was measured:
Type in all cases: functional, organism-based
Aspergillus niger = assay: Antifungal activity against Aspergillus niger NCTC 275 after 4 days; details: NCTC 275, 96 h
Procedure, shortened: (§1)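 Compounds were incorporated into agar medium at final concentrations of 200, 100, 50 and 10 µg/mL. A disc of fungal mycelium was placed at the centre of each Petri dish. Plates were incubated at 37 °C until the control plates reached full growth (4 days). Inhibition diameter was then measured and IC50 derived. Values are means of replicates.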

Fusarium oxysporum = assay: Antifungal activity against Fusarium oxysporum after 4 days; details: 96 h; procedure, shortened: as §1
Staphylococcus aureus [1] = assay: Antibacterial activity against methicillin-resistant Staphylococcus aureus NCTC 10442 by paper disc diffusion method
Escherichia coli = assay: Antibacterial activity against Escherichia coli by paper disc diffusion method
Staphylococcus aureus [2] = assay: Antibacterial activity against methicillin-resistant Staphylococcus aureus NCTC 10442 assessed as protein content after 3 hrs by bradford method; details: NCTC 10442, 3 h
Procedure, shortened: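 MRSA exposed to compounds dissolved in DMSO, with a DMSO-only negative control and gentamycin at the same concentrations in sterile water as positive control. Incubated 3 h at 37 °C; growth read as protein content by the Bradford method and plotted against compound concentration.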

Row | IC50 (Aspergillus niger) [µg/mL] | IC50 (Fusarium oxysporum) [µg/mL] | Compound | Activity (Staphylococcus aureus [1]) | Activity (Escherichia coli) | IC50 (Staphylococcus aureus [2]) [µg/mL]
1 | 142 (≈ 444 µM) | 682 (≈ 2140 µM) | O=c1cc(-c2ccc(F)cc2)oc2ccc(Br)cc12 |  |  | 
2 | 93.4 (≈ 241 µM) | 177 (≈ 457 µM) | COc1ccc2oc(-c3cc(C(F)(F)F)cc(C(F)(F)F)c3)cc(=O)c2c1 |  |  | 
3 | 28.2 (≈ 85.2 µM) | 176 (≈ 531 µM) | COc1ccc2c(=O)cc(-c3ccc(Br)cc3)oc2c1 |  |  | 
4 | 157 (≈ 469 µM) | 282 (≈ 840 µM) | O=c1cc(-c2ccc(Cl)cc2)oc2ccc(Br)cc12 |  |  | 
5 | 77.1 (≈ 256 µM) | 26900 (≈ 89400 µM) | O=c1cc(-c2ccccc2)oc2ccc(Br)cc12 [6-BROMOFLAVONE] |  |  | 
6 | 60.3 (≈ 138 µM) | 65.2 (≈ 149 µM) | O=c1cc(-c2cc(C(F)(F)F)cc(C(F)(F)F)c2)oc2ccc(Br)cc12 |  |  | 
7 | 83.4 (≈ 252 µM) | 2250 (≈ 6790 µM) | COc1ccc(-c2cc(=O)c3cc(Br)ccc3o2)cc1 |  |  | 
8 | 41.9 (≈ 146 µM) | 1430 (≈ 4980 µM) | COc1ccc2oc(-c3ccc(Cl)cc3)cc(=O)c2c1 |  |  | 
9 | 178 (≈ 553 µM) | 10600 (≈ 33000 µM) | COc1ccc2c(=O)cc(-c3cc(Cl)cc(Cl)c3)oc2c1 |  |  | 

Row | Compound | IC50 (Aspergillus niger) [µg/mL] | IC50 (Fusarium oxysporum) [µg/mL] | Activity (Staphylococcus aureus [1]) | Activity (Escherichia coli) | IC50 (Staphylococcus aureus [2]) [µg/mL]
10 | O=c1cc(C2CCCCC2)oc2ccc(Br)cc12 | 90.4 (≈ 294 µM) | 107 (≈ 347 µM) | Active | inactive | 12000 (≈ 39100 µM)
11 | COc1ccc2oc(C3CCCCC3)cc(=O)c2c1 | 58.9 (≈ 228 µM) | 117 (≈ 452 µM) | Active | inactive | 69.6 (≈ 269 µM)
